Only a selection was taken, and hits are over-represented in it overall.
Ecoli tolC – blocks growth of E. coli BW25113 tolC mutant. OD615. growth inhibition, % at 10 µM (by protocol). hit rate 2.2% among 65,000. AID 573;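 active = growth inhibition at or above a cutoff equal to the mean over every tested compound plus 3 SD, cut at about 60% in these data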;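 note: growth measured after 20 h incubation at 37 °C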
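signal = optical density read at 615 nm | test system = E. coli ΔtolC::kan strain BW25113 | timing = 20 h compound exposure of bacteria at 37 °C | buffer or medium = LB medium plus 50 µg/mL kanamycin | compound dosing = 10 µM final, single dose | evaluation = % inhibition of E. coli growth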
Ecoli WT expand – E. coli BW25113 growth inhibition, expanded screen | OD600 absorbance | growth inhibition, % at 100 µM | hit rate 0.15% among 98,000;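 active = growth inhibition above about 50% at one test dose, limit read from the data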;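 note: growth measured after 20 h incubation at 37 °C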
MKP-1 inh – blocks human MKP-1 phosphatase activity; AID 374; P28562; recombinant MKP-1, OMFP hydrolysis fluorescence; hit rate 0.15% among 65,000; inhibition, %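 (compounds tested at a single concentration somewhere between 10 and 100 µM)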;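 active = inhibition above about 50%, limit read from the data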;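 note: 0% = DMSO max control wells and 100% = wells with enzyme stopped by NaOH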
Target sequence (P28562 whole entry, looked up): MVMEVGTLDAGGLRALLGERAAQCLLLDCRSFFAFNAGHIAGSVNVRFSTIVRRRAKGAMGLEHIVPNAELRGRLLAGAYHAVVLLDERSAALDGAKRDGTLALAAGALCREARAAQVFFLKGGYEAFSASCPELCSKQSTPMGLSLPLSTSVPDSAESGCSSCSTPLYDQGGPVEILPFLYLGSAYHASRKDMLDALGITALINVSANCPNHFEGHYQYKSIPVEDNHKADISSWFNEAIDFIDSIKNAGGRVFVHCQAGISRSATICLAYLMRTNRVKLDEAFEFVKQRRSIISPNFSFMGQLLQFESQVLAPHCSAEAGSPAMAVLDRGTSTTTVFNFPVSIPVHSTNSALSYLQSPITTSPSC
HePTP inh – human HePTP phosphatase inhibition | P35236 | recombinant HePTP phosphatase activity, OD absorbance | inhibition, % at 20 µM | hit rate 0.64% among 110,000 | AID 521; in the data active = inhibition above about 50%;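 note: plate controls were vehicle for no effect and reference inhibitor for full effect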
MMP13 inh – blocks human MMP13 activity; MMP-13 fTHP FRET cleavage, Mca fluorescence; inhibition, % at 4 µM; P45452; AID 570; hit rate 0.07% among 65,000;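 active = inhibition above the mean of compound-free control plate wells plus 3 SD, cut at about 14% in these data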;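 note: 0% = DMSO wells and 100% = wells with reference MMP-13 inhibitor after basal subtraction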
Cdc25B block – inhibitors of human Cdc25B phosphatase; P30305; recombinant Cdc25B, OMFP fluorescence Ex485/Em525; inhibition, %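 (compounds tested at 10 µM final in the well)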; hit rate 0.1% among 65,000; in the data active = inhibition above about 50%
* hit, by the source's call; nt = no result shown.

SMILES	Ecoli tolC	Ecoli WT expand	MKP-1 inh	HePTP inh	MMP13 inh	Cdc25B block
Cc1cccn2c(=O)c3cc(C(=O)NCc4ccco4)c(=N)n(CCc4ccccc4)c3nc12	65*	nt	12	12	-217	8
CCn1c2ccccc2c2cc(NC(C)=O)ccc21	nt	-16	nt	nt	nt	nt
COc1cc(NC(=O)c2cc([N+](=O)[O-])ccc2N2CCCCCC2)c2ncccc2c1	nt	nt	nt	-3	nt	nt
CCOc1ccccc1NC(=O)CN1C(=O)/C(=C/c2cccc(Br)c2)SC1=S	nt	nt	nt	-3	nt	nt
COc1ccccc1/C=C1/SC(=S)N(C(C)C(=O)O)C1=O (centres undefined)	nt	nt	nt	0	nt	nt
CCOC(=O)CSc1nnc(-c2ccc(Br)cc2)o1	nt	nt	nt	6	nt	nt
CCOC(=O)c1c(C)n(C)c2ccc(OCC(O)Cn3nc(C)c(Br)c3C)cc12 (centres undefined)	88*	nt	19	nt	1	-33
O=C(N/N=C/c1cccs1)c1cc(-c2ccc3ccccc3c2)n[nH]1	nt	-21	nt	99*	nt	nt
Cc1cccc(Cn2c(=O)n(Cc3ccco3)c(=O)c3ccccc32)c1	91*	-17	-2	-5	1	-4
CCC(C)n1c(=O)c(C(=O)Nc2ccccc2S(N)(=O)=O)c(O)c2ccccc21 (centres undefined)	83*	-5	-8	-15	-4	1
Cc1ccc(C)n1-n1c(C)nc2sc3c(c2c1=O)CCCCC3	67*	-3	10	-8	-2	-8
O=C(NCc1ccccc1Cl)C(=O)NC1CC1	nt	nt	nt	4	nt	nt
COCc1nnc(NC(=O)c2ccc(NC(=O)C(C)C)cc2)s1	-5	1	-9	6	15*	-8
C=CCn1c(NC(=O)c2ccccc2)c(C#N)c2nc3ccccc3nc21	89*	nt	36	10	-78	25
O=C(CCN1C(=O)/C(=C\c2cccs2)SC1=S)Nc1cccc(C(=O)O)c1	nt	nt	nt	93*	nt	nt
CCCN(CCC)c1nc(NC2CCN(C(=O)OCC)CC2)nc(OC)n1	81*	-9	27	2	-2	-11
COc1ccc(C)cc1NC(=O)CCC1CCCC1	nt	nt	nt	104*	nt	nt
CCOC(=O)c1c(NC(=O)CCc2ccc(CC)o2)sc(C)c1C	nt	2	nt	nt	nt	nt
O=C(c1cc(-c2ccccc2)on1)N1CCN(Cc2ccc3c(c2)OCO3)CC1	66*	-10	-9	9	-3	-4
Cc1ccc(C(=O)Cn2nnc3ccccc32)cc1	nt	10	nt	nt	nt	nt
c1ccc(-n2ncc3c(NCc4ccc5c(c4)OCO5)ncnc32)cc1	-1	nt	-5	3	0	1
CCCCOC(=O)c1ccc(NC(=O)c2cccc(OC)c2)cc1	nt	nt	nt	0	nt	nt
CCCOc1ccc2oc(=O)c3c(c2c1)CCCN3C(=O)CN1CCc2ccccc2C1	77*	-2	28	2	1	-11
O=C(CSc1nnnn1C1CCCCC1)Nc1cccc(NC(=O)c2ccco2)c1	73*	-5	-4	3	7	-9
COc1ccc(N2C(=O)c3ccccc3NC2c2ccc(C)cc2)cc1 (centres undefined)	nt	nt	nt	-4	nt	nt
SMILES	Ecoli tolC	Ecoli WT expand	MKP-1 inh	HePTP inh	MMP13 inh	Cdc25B block
CC(Oc1ccccc1)C(=O)Nc1cc(C(=O)Nc2ccccc2)ccc1Cl (centres undefined)	nt	nt	nt	-3	nt	nt
O=C(Nc1ccccc1NC(=O)NC1CCCCC1)NC1CCCCC1	-3	-6	7	3	-1	3
COc1cccc(/C=C2\C(=O)N(c3cccc(C(=O)O)c3)N=C2C)c1	nt	nt	nt	66*	nt	nt
CN(C)Cc1c(O)c[n+]([O-])c2ccccc12	nt	nt	nt	103*	nt	nt
CCN(CC)c1ccc(/C=C2/C(=O)NN(c3ccc(C)cc3)C2=O)c(O)c1	nt	nt	nt	61*	nt	nt
O=c1cnnc(N/N=C/c2ccc([N+](=O)[O-])cc2)[nH]1	nt	nt	nt	7	nt	nt
COc1cc(/C=C2/SC(=S)NC2=O)cc(Cl)c1OCc1ccc(Cl)cc1Cl	nt	nt	nt	102*	nt	nt
O=C(Cc1cccs1)Nc1ccc(Cl)cc1	13	9	-8	11	-2	-14
O=C(O)c1ccc2c(c1)C(=O)N(c1ccc(-c3nc4ccccc4c(=O)o3)cc1)C2=O	nt	nt	nt	15	nt	nt
COc1c(N2CCN(C(=S)Nc3ccccc3)C(C)C2)c(F)cc2c(=O)c(C(=O)O)cn(C3CC3)c12 (centres undefined)	nt	99*	nt	nt	nt	nt
CS(=O)c1nc(-c2ccc(Br)cc2)cc(-c2ccccc2)c1C#N (centres undefined)	95*	-9	-16	5	2	3
Cc1cc(NC(=O)Cn2nnc3sc4c(c3c2=O)CCC(C(C)(C)C)C4)no1 (centres undefined)	76*	1	30	3	5	9
COC(=O)Cc1nnc(NC(=O)c2ccccc2)s1	-20	-11	-8	7	1	2
CNC(=O)CN(c1cc(OC)ccc1OC)S(C)(=O)=O	nt	nt	nt	4	nt	nt
CC(=O)Nc1c(Br)cc(C23CC4CC(CC(C4)C2)C3)cc1Br	nt	nt	nt	-14	nt	nt
Cc1ccc(C)c(N2CCN(S(=O)(=O)c3ccc4c(c3)CCN4C(=O)CCC(=O)O)CC2)c1	nt	-9	nt	nt	nt	nt
Cc1ccc(-n2nc3cc(C)c(NC(=O)c4cccs4)cc3n2)cc1	nt	nt	nt	-4	nt	nt
CCc1ccccc1N1C(=O)C2C(c3ccccc3Cl)OC3(C(=O)c4ccccc4C3=O)C2C1=O (centres undefined)	nt	nt	nt	104*	nt	nt
Cc1ccc2oc(C(=O)NCc3ccc4c(c3)OCO4)c(C)c2c1	86*	-9	4	4	0	8
Cc1cc(C)c2c(c1)=C(c1sc(N)nc1O)C(=O)N=2	nt	nt	nt	69*	nt	nt
Cc1ccc(N2C(=O)NC(=O)/C(=C\c3ccc(N4CCCCC4)o3)C2=O)cc1	nt	nt	nt	-10	nt	nt
CCCn1nnc(NC(=O)c2cc(Br)cc(Br)c2OC)n1	14	-1	50*	7	0	-13
O=C1c2[nH]nc(-c3ccccc3O)c2C(c2ccccc2)N1Cc1ccco1 (centres undefined)	98*	6	4	-8	1	6
COc1ccc(/C=N/Nc2nc(N3CCOCC3)nc(N3CCOCC3)n2)cc1	nt	nt	nt	9	nt	nt
COc1ccc(-c2noc(C)c2-c2ccc3ccccc3n2)c(O)c1	96*	-5	24	1	-1	8
SMILES	Ecoli tolC	Ecoli WT expand	MKP-1 inh	HePTP inh	MMP13 inh	Cdc25B block
O=Cc1cccc(OCc2ccccc2F)c1	nt	nt	nt	8	nt	nt
CCN(CC)CCCCCCOc1ccccc1OC	nt	nt	nt	-15	nt	nt
FC(F)(F)c1cc(-c2ccco2)nc(NCc2ccccc2)n1	19	3	4	2	-14	-5
CCOC(=O)N1CCc2c(sc(NC(=O)c3ccc(Cl)s3)c2C(N)=O)C1	73*	-4	37	4	3	8
Cc1cc(N2CCC(C(=O)Nc3ccc(F)cc3)CC2)nc(-c2ccccc2)n1	89*	5	26	6	0	7
O=C(Nc1cc(-c2ccc(F)cc2)[nH]n1)c1ccccc1[N+](=O)[O-]	nt	nt	nt	7	nt	nt
O=C(O)c1cc(-c2cccc(Cl)c2)nc2ccccc12	nt	nt	nt	104*	nt	nt
COc1ccccc1-c1nnc2sc(COc3ccc(Cl)cc3)nn12	69*	-10	7	4	-1	-5
O=C(c1noc2c1CCc1ccccc1-2)N1CCc2ccccc2C1	87*	-8	-14	-5	3	-10

Screening results: PubChem BioAssay, several laboratories
